Here are results for four compounds from ChEMBL document CHEMBL3877317, “Quinazolinone derivatives: Synthesis and comparison of inhibitory mechanisms on α-glucosidase” (Bioorg Med Chem, 2017).

Test [1] concerns Saccharomyces cerevisiae. In words: Reversible inhibition of Saccharomyces cerevisiae alpha-glucosidase type 1 at 8 to 24 uM using p-nitro-phenyl-alpha-D-glucopyranoside as substrate preincubated for 10 mins followed by substrate addition measured after 5 mins every 10 secs.
In test [2] the test system is Saccharomyces cerevisiae. In words: Binding affinity to Saccharomyces cerevisiae alpha-glucosidase type 1 assessed as Stern-Volmer quenching constant at 25 degC by fluorescence spectrophotometric method. The essentials: (§1)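 Fluorescence quenching: enzyme (0.1 mg/mL, 50 µL) mixed with sample at varied concentrations in 0.1 mM sodium phosphate buffer, 25 °C. Excitation 280 nm, emission scanned 300-500 nm. F0/F plotted against [Q] and fitted to the Stern-Volmer equation (F0/F = 1 + Kqτ0[Q] = 1 + Ksv[Q]) to give Ksv and Kq.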

Test [3] has as its system Saccharomyces cerevisiae. As to the kind of experiment: Binding affinity to Saccharomyces cerevisiae alpha-glucosidase type 1 assessed as quenching velocity constant of biomolecular reaction at 25 degC by fluorescence spectrophotometric method. An outline of the steps: as §1
A short description of test [4]: Non-competitive inhibition of Saccharomyces cerevisiae alpha-glucosidase type 1 using p-nitro-phenyl-alpha-D-glucopyranoside as substrate preincubated for 10 mins followed by substrate addition measured after 5 mins every 10 secs by Lineweaver-Burk plot analysis. An outline of the steps:
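Same pNPG assay (0.1 M potassium phosphate pH 6.8, A405 every 10 s, ambient temperature), inhibitor 0-24 µM (or 0-16 µM). Inhibition type assigned from Lineweaver-Burk plots. KI taken from the secondary plot.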

Test [5] can be described thus: Inhibition of Saccharomyces cerevisiae alpha-glucosidase type 1 using p-nitro-phenyl-alpha-D-glucopyranoside as substrate preincubated for 10 mins followed by substrate addition measured after 5 mins every 10 secs. An outline of the steps: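 Enzyme (7 U/mL, 50 µL) with sample at varied concentrations, then 5 mM pNPG (200 µL) in 0.1 M potassium phosphate pH 6.8. A405 read every 10 s at ambient temperature. Relative activity = slope with inhibitor / slope without × 100. Acarbose as positive control.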

The subject of test [6] is Saccharomyces cerevisiae. In words: Binding affinity to Saccharomyces cerevisiae alpha-glucosidase type 1 at 25 degC by fluorescence spectrophotometric method.
The subject of test [7] is Saccharomyces cerevisiae. As to the kind of experiment: Binding affinity to Saccharomyces cerevisiae alpha-glucosidase type 1 assessed as fluorescence quenching by measuring relative fluorescence intensity at 50 uM by fluorescence spectrophotometric method. The essentials:
(§2)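 Intrinsic enzyme fluorescence (peak 330 nm) recorded with excitation 280 nm, emission 300-500 nm, 25 °C. Enzyme 0.1 mg/mL in 0.1 mM sodium phosphate buffer; compound series 0-50 µM or 0-60 µM. Relative intensity expressed as F/F0 against enzyme alone.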

Test [8] concerns Saccharomyces cerevisiae. As to the kind of experiment: Binding affinity to Saccharomyces cerevisiae alpha-glucosidase type 1 assessed as fluorescence quenching by measuring relative fluorescence intensity at 60 uM by fluorescence spectrophotometric method. An outline of the steps:
as §2

Calls of active or inactive are those of the source. The rule behind the calls is not given here. A value given as a limit tells only on which side of the number the result lay.

In general, Ki refers to a measure of affinity in units of concentration, obtained from inhibition or displacement. Lower therefore signals a stronger hold on the target. Broadly, the IC50 is the concentration needed to halve the response being measured. Read a high IC50 as weaker potency. Consider `O=c1[nH]c(-c2ccc(Cl)cc2)nc2ccccc12`, for which, in the test on Saccharomyces cerevisiae [1], the inhibition result is “Active”. The KSV in the test with Saccharomyces cerevisiae [2] stood at 3.1 ×10⁴ L/mol. The Kq in the test with Saccharomyces cerevisiae [3] is 3.1 ×10¹² L/mol.s. Besides, the affinity in test [4] corresponds to a Ki of 9.1 µM. In test [5], this compound came in with an IC50 of 12.5 µM. In the test on Saccharomyces cerevisiae [6], this compound had a K of 1.78 ×10⁴ L/mol. The Activity with Saccharomyces cerevisiae [7] worked out at 39.3%.
Take `O=c1[nH]c(-c2ccc(Br)cc2)nc2ccccc12`: the inhibition result in the test on Saccharomyces cerevisiae [1] is “Active”. Besides, in the test on Saccharomyces cerevisiae [8], the Activity is 69.3%. Further, the KSV in the test with Saccharomyces cerevisiae [2] was determined as 7.26 ×10³ L/mol. In the test on Saccharomyces cerevisiae [3], the Kq is 7.26 ×10¹¹ L/mol.s. For the same compound, the inhibition constant (Ki) in test [4] came to 10.6 µM. The IC50 in test [5] came out at 15.6 µM. The same compound showed a K in the test with Saccharomyces cerevisiae [6] of 1.25 ×10⁴ L/mol.
On to `Oc1nc(-c2ccc(F)cc2)nc2ccccc12`, for which the half-inhibitory concentration (IC50) in test [5] is > 57.2 µM.
In test [5], `C[C@H]1O[C@H](O[C@H]2[C@H](O)[C@@H](O)[C@@H](O[C@H]3[C@H](O)[C@@H](O)C(O)O[C@@H]3CO)O[C@@H]2CO)[C@H](O)[C@@H](O)[C@@H]1N[C@H]1C=C(CO)[C@@H](O)[C@H](O)[C@H]1O` (stereo partly specified) [ACARBOSE] displayed an IC50 of 475 µM.
